Measured values taken from ChEMBL document CHEMBL1153796, “Isoprenylated chromone derivatives from the plant endophytic fungus Pestalotiopsis fici” (J Nat Prod, 2009).
pEC50, pIC50: −log10 of the molar value.

Legend:
[1] = test system: Human immunodeficiency virus 1; assay: Antiviral activity against HIV1 infected human C8166 cells assessed as inhibition of viral replication after 4 days by p24 antigen capture ELISA; type: functional, organism-based; conditions: Human immunodeficiency virus 1, C8166, 96 h
HeLa = assay: Cytotoxicity against human HeLa cells after 48 hrs by MTT assay; type: functional, cell-based
Summary of the method: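 Cells plated at 10^4/well and allowed to attach overnight. Exposed to compound dilutions from DMSO stock (vehicle 0.2% DMSO) for 4 h at 37 °C, then grown 48 h in fresh DMEM. MTT at 0.5 mg/mL added for 3 h, formazan dissolved in DMSO, absorbance at 540 nm; 5-fluorouracil as positive control.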

MCF7 = assay: Cytotoxicity against human MCF7 cells after 48 hrs by MTT assay; type: functional, cell-based; conditions: MCF7, 48 h
C8166 = assay: Cytotoxicity against human C8166 cells after 4 days by MTT assay; type: cell-based; conditions: C8166, 96 h
Summary of the method: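 C8166 cells seeded at 3 × 10^4/well with various compound concentrations in triplicate, 37 °C, 5% CO2, run alongside the HIV-1 assay.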

| SMILES | pEC50 [1] | pIC50 (HeLa) | pIC50 (MCF7) | CC50 (C8166) [µM] |
| --- | --- | --- | --- | --- |
| CC(C)=CC=C1C2=C(C[C@H](O)[C@@H]1O)C(=O)CC(C)(C)O2 (mixture of isomers) | 4.05 | < 3.84 | < 3.84 |  |
| O=c1[nH]cc(F)c(=O)[nH]1 [FLUOROURACIL] |  | 5.00 |  |  |
| CC(C)=CC[C@]12O[C@H]1[C@@H](O)CC1=C2OC(C)(C)CC1=O [PESTALOFICIOL F] | < 4.00 | < 3.84 | < 3.84 |  |
| CC1(C)CC(=O)C2=C(O1)C1=C[C@@H](C(C)(C)O)O[C@H]1[C@@H](O)C2 [PESTALOFICIOL I] | < 4.00 | < 3.87 | 3.87 |  |
| CC(C)=CCc1cc(O)cc2c1OC(C)(C)CC2=O [PESTALOFICIOL J] | 5.10 | 4.67 | < 3.81 | > 100 |
| CC(=O)OC1=CC(C)(C)Oc2c(CC=C(C)C)cc(O)cc21 [PESTALOFICIOL K] | 4.11 | 4.00 | < 3.88 |  |
| COC(=O)c1cc(OC)cc(O)c1C(=O)c1c(O)cc(C)c(C2=CC(C)(C)Oc3c(CC=C(C)C)cc(O)cc32)c1O [PESTALOFICIOL L] | < 4.00 | 5.06 | 4.76 |  |
